Test results reported in ChEMBL document CHEMBL1146203, “Acridone-based inhibitors of inosine 5'-monophosphate dehydrogenase: discovery and SAR leading to the identification of N-(2-(6-(4-ethylpiperazin-1-yl)pyridin-3-yl)propan-2-yl)-2- fluoro-9-oxo-9,10-dihydroacridine-3-carboxamide (BMS-566419)” (J Med Chem, 2007).

Experiments:
[1] = molecular target: Inosine-5'-monophosphate dehydrogenase 2 (Homo sapiens, UniProt P12268); assay: Inhibition of human IMPDH2
[2] = test system: CCRF-CEM; assay: Inhibition of CEM cell proliferation; format: functional, cell-based; settings: Homo sapiens
Method in brief: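 Human CEM T-lymphoblasts grown in RPMI 1640 with 10% heat-inactivated FBS and penicillin/streptomycin. Seeded at 3000 cells/well with 0.5% DMSO; compounds tested in triplicate from 10 µM top concentration in 3-fold dilutions.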

[3] = test system: PBMC; assay: Inhibition of T cell proliferation in PBMC cells; format: functional, cell-based; settings: Homo sapiens
Method in brief: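 Human PBMCs isolated from heparinized whole blood by density gradient and plated at 5 × 10^4 cells/well in RPMI 1640 with 10% FBS. Stimulated with anti-CD3 OKT3 (200 ng/mL) plus soluble anti-CD28 (1 µg/mL). Compounds tested in triplicate from 3.3 µM in 3-fold dilutions with 0.5% DMSO for 72 h.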

SMILES | IC50 [1] [nM] | IC50 [2] [nM] | IC50 [3] [nM]
CC(C)(NC(=O)c1cc2[nH]c3ccccc3c(=O)c2cc1F)c1ccccn1 | 29 | 1000 | –
O=C(NCc1ccccc1)c1ccc2c(=O)c3ccccc3[nH]c2c1 | 2200 | – | –
CC(C)(NC(=O)c1ccc2c(=O)c3ccccc3[nH]c2c1)c1ccncc1 | 53 | 2300 | 630
CN(C)c1ccc(C(C)(C)NC(=O)c2cc3[nH]c4ccccc4c(=O)c3cc2F)cn1 | 22 | 850 | 340
CC(C)(NC(=O)c1ccc2c(=O)c3ccccc3[nH]c2c1)c1ccccn1 | 53 | 2200 | –
COc1c(C)c2c(c(O)c1C/C=C(\C)CCC(=O)O)C(=O)OC2 [MYCOPHENOLIC ACID] | – | – | 130

Further compounds by falling IC50 [1], results first:

IC50 [1] [nM] | IC50 [2] [nM] | SMILES | IC50 [3] [nM]
20 | 810 | COc1cc(C(C)(C)NC(=O)c2cc3[nH]c4ccccc4c(=O)c3cc2F)cnc1N1CCOCC1 | 320
19 | – | CC(C)(NC(=O)c1ccc2c(=O)c3ccccc3[nH]c2c1)c1ccccc1 | 730
17 | 920 | CC(C)(NC(=O)c1cc2[nH]c3ccccc3c(=O)c2cc1F)c1cnc2c(c1)OCCN2 | 320
14 | 640 | CN(C)c1cc(C(C)(C)NC(=O)c2cc3[nH]c4ccccc4c(=O)c3cc2F)ccn1 | 220
11 | 830 | CC(C)(NC(=O)c1cc2[nH]c3ccccc3c(=O)c2cc1F)c1ccccc1 | 220
11 | 420 | CC(C)(NC(=O)c1cc2[nH]c3ccccc3c(=O)c2cc1F)c1cccnc1 | 140
10 | 660 | CN(C)S(=O)(=O)c1ccc(C(C)(C)NC(=O)c2cc3[nH]c4ccccc4c(=O)c3cc2F)cc1 | 200
